The source made the active and inactive calls. The rule behind the calls is not given here.
How the values were obtained:
MDCK = test: Cytotoxicity against dog MDCK cells assessed as cell viability measured at 100 uM after 45 hrs by Celltiter-Glo luminescence assay; format: cell-based, Canis lupus familiaris
How it was run: (§1)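 Viability screen of uninfected MDCK cells at 100 μM compound, read by CellTiter-Glo luminescence with DMSO as negative control; triplicate experiments.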

Influenza A virus [1] = test: Antiviral activity against Influenza A virus A/WSN/33(H1N1) infected in MDCK cells assessed as inhibition of virus-induced cytopathic effect at 100 uM measured after 45 hrs by CellTiter-Glo luminescence assay; format: functional, organism-based; details: A/WSN/1933(H1N1)
How it was run: (§2)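 Single-concentration screen at 100 μM in MDCK cells infected with A/WSN/33 under the same conditions: 1% FBS DMEM with 1 μg/mL trypsin, MOI 0.1, 45 h. Cytopathic effect was read by CellTiter-Glo luminescence against a DMSO negative control, from triplicate experiments.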

Influenza A virus [2] = test: Antiviral activity against Influenza A virus A/WSN/33(H1N1) infected in MDCK cells assessed as inhibition of virus-induced cytopathic effect at 100 uM measured after 45 hrs by CellTiter-Glo luminescence assay relative to control; format: functional; details: A/WSN/1933(H1N1); how it was run: as §2
[3] = biological target: Hemagglutinin (Influenza A virus) (UniProt B4URE7); test: Inhibition of Influenza A virus HA-mediated chicken erythrocytes aggregation incubated for 30 mins
Hemagglutinin (Influenza A virus), sequence (B4URE7 as listed by the source): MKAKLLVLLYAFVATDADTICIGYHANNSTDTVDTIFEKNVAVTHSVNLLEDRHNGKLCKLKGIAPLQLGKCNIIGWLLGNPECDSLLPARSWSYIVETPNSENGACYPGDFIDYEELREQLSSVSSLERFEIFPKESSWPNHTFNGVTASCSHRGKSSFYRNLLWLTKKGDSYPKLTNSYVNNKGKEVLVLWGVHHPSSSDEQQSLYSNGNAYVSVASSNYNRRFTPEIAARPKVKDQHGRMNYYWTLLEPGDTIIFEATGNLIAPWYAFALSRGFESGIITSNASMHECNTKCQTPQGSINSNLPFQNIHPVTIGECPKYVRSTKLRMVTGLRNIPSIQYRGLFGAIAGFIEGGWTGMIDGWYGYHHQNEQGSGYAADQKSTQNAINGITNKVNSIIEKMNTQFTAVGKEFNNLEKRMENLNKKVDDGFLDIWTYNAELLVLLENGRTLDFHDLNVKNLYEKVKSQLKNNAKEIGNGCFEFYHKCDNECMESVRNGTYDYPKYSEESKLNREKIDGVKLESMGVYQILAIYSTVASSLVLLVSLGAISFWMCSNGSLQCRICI
How it was run: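 Compound was 2-fold serially diluted in saline from 100 to 1.56 μM and mixed with an equal volume of influenza virus (2 HA units). Chicken red blood cells (1% v/v in saline) were then added. After 30 min at room temperature, erythrocyte aggregation was scored by eye. An anti-HA monoclonal antibody served as positive control.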

Influenza A virus [4] = test: Antiviral activity against Influenza A virus A/WSN/33(H1N1) infected in MDCK cells assessed as inhibition of virus-induced cytopathic effect measured after 45 hrs by CellTiter-Glo luminescence assay; format: functional, organism-based; details: A/WSN/1933(H1N1)
How it was run: (§3)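 MDCK cells (5,000/well) were seeded one day before infection. Infection medium was high-glucose DMEM with 1% FBS and trypsin (1 μg/mL). Compounds were added at various concentrations and cells infected at MOI 0.1. After 45 h, viability was read by CellTiter-Glo luminescence. IC50 was taken from dose-response curves, as the mean of duplicate samples from three independent experiments.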

Influenza A virus H3N2 = test: Antiviral activity against Influenza A virus A/Texas/50/2012(H3N2) infected in MDCK cells inhibition of virus-induced cytopathic effect measured after 45 hrs by CellTiter-Glo luminescence assay; format: functional, organism-based; how it was run: as §3
[5] = Cytotoxicity against dog MDCK cells assessed as cell viability measured after 45 hrs by Celltiter-Glo luminescence assay; format: cell-based, Canis lupus familiaris
How it was run: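 Non-infected MDCK cells were exposed to compound dilutions and viability was read by CellTiter-Glo luminescence. CC50 is the concentration reducing viability of uninfected cells by 50%, given as the mean of duplicate samples from three independent experiments.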

[6] = Cytotoxicity against dog MDCK cells assessed as cell viability measured at 100 uM after 45 hrs by Celltiter-Glo luminescence assay relative to control; format: cell-based, Canis lupus familiaris; details: read-out: Activity; how it was run: as §1

Row | SMILES | Activity (MDCK) | inhibition (Influenza A virus [1]) | other results
1 | COC(=O)[C@H](C)NC(=O)[C@]12CCC(C)(C)C[C@H]1C1=CC[C@@H]3[C@@]4(C)CC[C@H](O)C(C)(C)[C@@H]4CC[C@@]3(C)[C@]1(C)CC2 | Toxic | Active | –
2 | COC(=O)[C@H](Cc1c[nH]cn1)NC(=O)[C@]12CCC(C)(C)C[C@H]1C1=CC[C@@H]3[C@@]4(C)CC[C@H](O)C(C)(C)[C@@H]4CC[C@@]3(C)[C@]1(C)CC2 | Toxic | Active | –
3 | COC(=O)[C@H](Cc1c[nH]c2ccccc12)NC(=O)[C@]12CCC(C)(C)C[C@H]1C1=CC[C@@H]3[C@@]4(C)CC[C@H](O)C(C)(C)[C@@H]4CC[C@@]3(C)[C@]1(C)CC2 | Toxic | Active | –
4 | CC1(C)CC[C@]2(C(=O)N[C@@H](CCCNC(=N)N)C(=O)O)CC[C@]3(C)C(=CC[C@@H]4[C@@]5(C)CC[C@H](O)C(C)(C)[C@@H]5CC[C@]43C)[C@@H]2C1 | Toxic | Active | inhibition at 100 µM (Influenza A virus [2]): 75%; inhibition [3]: Dose-dependent effect; IC50 (Influenza A virus [4]): 6.64 µM; IC50 (Influenza A virus H3N2): 14.1 µM; CC50 at 45 h [5]: > 100 µM; viability at 45 h, 100 µM [6]: 75%
5 | C[C@@H](O)[C@H](NC(=O)[C@]12CCC(C)(C)C[C@H]1C1=CC[C@@H]3[C@@]4(C)CC[C@H](O)C(C)(C)[C@@H]4CC[C@@]3(C)[C@]1(C)CC2)C(=O)O | Toxic | Active | –
6 | CC1(C)CC[C@]2(C(=O)N[C@@H](Cc3ccccc3)C(=O)O)CC[C@]3(C)C(=CC[C@@H]4[C@@]5(C)CC[C@H](O)C(C)(C)[C@@H]5CC[C@]43C)[C@@H]2C1 | Toxic | Active | –
7 | COC(=O)[C@H](CCSC)NC(=O)[C@]12CCC(C)(C)C[C@H]1C1=CC[C@@H]3[C@@]4(C)CC[C@H](O)C(C)(C)[C@@H]4CC[C@@]3(C)[C@]1(C)CC2 | Toxic | Active | –
8 | COC(=O)[C@H](Cc1ccccc1)NC(=O)[C@]12CCC(C)(C)C[C@H]1C1=CC[C@@H]3[C@@]4(C)CC[C@H](O)C(C)(C)[C@@H]4CC[C@@]3(C)[C@]1(C)CC2 | Toxic | Active | –
9 | COC(=O)[C@H](CC(C)C)NC(=O)[C@]12CCC(C)(C)C[C@H]1C1=CC[C@@H]3[C@@]4(C)CC[C@H](O)C(C)(C)[C@@H]4CC[C@@]3(C)[C@]1(C)CC2 | Toxic | Active | –
10 | COC(=O)[C@@H]1CCCN1C(=O)[C@]12CCC(C)(C)C[C@H]1C1=CC[C@@H]3[C@@]4(C)CC[C@H](O)C(C)(C)[C@@H]4CC[C@@]3(C)[C@]1(C)CC2 | Toxic | Active | –
11 | CC1(C)CC[C@]2(C(=O)N[C@@H](CC(=O)O)C(=O)O)CC[C@]3(C)C(=CC[C@@H]4[C@@]5(C)CC[C@H](O)C(C)(C)[C@@H]5CC[C@]43C)[C@@H]2C1 | Toxic | Active | –
12 | C[C@H](NC(=O)[C@]12CCC(C)(C)C[C@H]1C1=CC[C@@H]3[C@@]4(C)CC[C@H](O)C(C)(C)[C@@H]4CC[C@@]3(C)[C@]1(C)CC2)C(=O)O | Toxic | Active | –
13 | CC[C@H](C)[C@H](NC(=O)[C@]12CCC(C)(C)C[C@H]1C1=CC[C@@H]3[C@@]4(C)CC[C@H](O)C(C)(C)[C@@H]4CC[C@@]3(C)[C@]1(C)CC2)C(=O)OC | Toxic | Active | –
14 | CCOC(=O)C1=C[C@@H](OC(CC)CC)[C@H](NC(C)=O)[C@@H](N)C1 [OSELTAMIVIR PHOSPHATE] | – | – | IC50 (Influenza A virus H3N2): > 100 µM; CC50 at 45 h [5]: > 100 µM
15 | CC1(C)CC[C@]2(C(=O)N[C@@H](Cc3c[nH]c4ccccc34)C(=O)O)CC[C@]3(C)C(=CC[C@@H]4[C@@]5(C)CC[C@H](O)C(C)(C)[C@@H]5CC[C@]43C)[C@@H]2C1 | Toxic | Active | –
16 | CC1(C)CC[C@]2(C(=O)O)CC[C@]3(C)C(=CC[C@@H]4[C@@]5(C)CC[C@H](O)C(C)(C)[C@@H]5CC[C@]43C)[C@@H]2C1 | – | Active | –
17 | CC1(C)CC[C@]2(C(=O)N[C@@H](CCC(=O)O)C(=O)O)CC[C@]3(C)C(=CC[C@@H]4[C@@]5(C)CC[C@H](O)C(C)(C)[C@@H]5CC[C@]43C)[C@@H]2C1 | Toxic | Active | –

Row | SMILES | Activity (MDCK) | inhibition (Influenza A virus [1]) | other results
18 | COC(=O)[C@H](CO)NC(=O)[C@]12CCC(C)(C)C[C@H]1C1=CC[C@@H]3[C@@]4(C)CC[C@H](O)C(C)(C)[C@@H]4CC[C@@]3(C)[C@]1(C)CC2 | Toxic | Active | –
19 | CC1(C)CC[C@]2(C(=O)N3CCC[C@H]3C(=O)O)CC[C@]3(C)C(=CC[C@@H]4[C@@]5(C)CC[C@H](O)C(C)(C)[C@@H]5CC[C@]43C)[C@@H]2C1 | Toxic | Active | –
20 | COC(=O)CNC(=O)[C@]12CCC(C)(C)C[C@H]1C1=CC[C@@H]3[C@@]4(C)CC[C@H](O)C(C)(C)[C@@H]4CC[C@@]3(C)[C@]1(C)CC2 | Toxic | Active | –
21 | CC1(C)CC[C@]2(C(=O)N[C@@H](CO)C(=O)O)CC[C@]3(C)C(=CC[C@@H]4[C@@]5(C)CC[C@H](O)C(C)(C)[C@@H]5CC[C@]43C)[C@@H]2C1 | Toxic | Active | –
22 | CC(C)[C@H](NC(=O)[C@]12CCC(C)(C)C[C@H]1C1=CC[C@@H]3[C@@]4(C)CC[C@H](O)C(C)(C)[C@@H]4CC[C@@]3(C)[C@]1(C)CC2)C(=O)O | Toxic | Active | –
23 | COC(=O)CC[C@H](NC(=O)[C@]12CCC(C)(C)C[C@H]1C1=CC[C@@H]3[C@@]4(C)CC[C@H](O)C(C)(C)[C@@H]4CC[C@@]3(C)[C@]1(C)CC2)C(=O)OC | Toxic | Active | –
24 | CC[C@H](C)[C@H](NC(=O)[C@]12CCC(C)(C)C[C@H]1C1=CC[C@@H]3[C@@]4(C)CC[C@H](O)C(C)(C)[C@@H]4CC[C@@]3(C)[C@]1(C)CC2)C(=O)O | Toxic | Active | –
25 | COC(=O)[C@@H](NC(=O)[C@]12CCC(C)(C)C[C@H]1C1=CC[C@@H]3[C@@]4(C)CC[C@H](O)C(C)(C)[C@@H]4CC[C@@]3(C)[C@]1(C)CC2)C(C)C | Toxic | Active | –
26 | CC1(C)CC[C@]2(C(=O)N[C@@H](Cc3c[nH]cn3)C(=O)O)CC[C@]3(C)C(=CC[C@@H]4[C@@]5(C)CC[C@H](O)C(C)(C)[C@@H]5CC[C@]43C)[C@@H]2C1 | Toxic | Active | –
27 | CC1(C)CC[C@]2(C(=O)NCC(=O)O)CC[C@]3(C)C(=CC[C@@H]4[C@@]5(C)CC[C@H](O)C(C)(C)[C@@H]5CC[C@]43C)[C@@H]2C1 | Toxic | Active | –
28 | CSCC[C@H](NC(=O)[C@]12CCC(C)(C)C[C@H]1C1=CC[C@@H]3[C@@]4(C)CC[C@H](O)C(C)(C)[C@@H]4CC[C@@]3(C)[C@]1(C)CC2)C(=O)O | Toxic | Active | –
29 | COC(=O)[C@@H](NC(=O)[C@]12CCC(C)(C)C[C@H]1C1=CC[C@@H]3[C@@]4(C)CC[C@H](O)C(C)(C)[C@@H]4CC[C@@]3(C)[C@]1(C)CC2)[C@@H](C)O | Toxic | Active | –
30 | COC(=O)[C@H](CCCNC(=N)N)NC(=O)[C@]12CCC(C)(C)C[C@H]1C1=CC[C@@H]3[C@@]4(C)CC[C@H](O)C(C)(C)[C@@H]4CC[C@@]3(C)[C@]1(C)CC2 | Toxic | Active | –
31 | COC(=O)[C@H](Cc1ccc(O)cc1)NC(=O)[C@]12CCC(C)(C)C[C@H]1C1=CC[C@@H]3[C@@]4(C)CC[C@H](O)C(C)(C)[C@@H]4CC[C@@]3(C)[C@]1(C)CC2 | Toxic | Active | –
32 | CC(C)C[C@H](NC(=O)[C@]12CCC(C)(C)C[C@H]1C1=CC[C@@H]3[C@@]4(C)CC[C@H](O)C(C)(C)[C@@H]4CC[C@@]3(C)[C@]1(C)CC2)C(=O)O | Toxic | Active | –
33 | COC(=O)C[C@H](NC(=O)[C@]12CCC(C)(C)C[C@H]1C1=CC[C@@H]3[C@@]4(C)CC[C@H](O)C(C)(C)[C@@H]4CC[C@@]3(C)[C@]1(C)CC2)C(=O)OC | Toxic | Active | –
34 | CC1(C)CC[C@]2(C(=O)N[C@@H](Cc3ccc(O)cc3)C(=O)O)CC[C@]3(C)C(=CC[C@@H]4[C@@]5(C)CC[C@H](O)C(C)(C)[C@@H]5CC[C@]43C)[C@@H]2C1 | Toxic | Active | –
